Measurements taken from ChEMBL document CHEMBL1134594 (J Med Chem, 2001).
Where a SMILES comes first, the peptide text is derived from it. Bridges are numbered along the chain shown (N, C = ends).

Tests used:
[1] = target: Glucagon receptor (Rattus norvegicus, UniProt P30082); test: Glucagon receptor binding measured as 50% inhibitory concentration
How it was run: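 Membranes (50 µg protein) were taken from the livers of male Sprague Dawley rats (200-250 g), purified on a sucrose gradient. […] Nonspecific binding was defined with excess unlabeled peptide and subtracted. Run in triplicate, repeated twice.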

[2] = target: Adenylate cyclase (Rattus norvegicus) (UniProt D4A3N4+P26770+Q04400+P26769+Q03343+P40146+Q8CFM9+P21932); test: Adenylate cyclase activity measured as percentage stimulation; assay type: protein assay; design: concentration or dose not given beside the values
[3] = target: Adenylate cyclase; test: Adenylate cyclase activity measured as 50% inhibitory concentration; assay type: protein assay

Chain of Glucagon receptor (P30082 whole entry): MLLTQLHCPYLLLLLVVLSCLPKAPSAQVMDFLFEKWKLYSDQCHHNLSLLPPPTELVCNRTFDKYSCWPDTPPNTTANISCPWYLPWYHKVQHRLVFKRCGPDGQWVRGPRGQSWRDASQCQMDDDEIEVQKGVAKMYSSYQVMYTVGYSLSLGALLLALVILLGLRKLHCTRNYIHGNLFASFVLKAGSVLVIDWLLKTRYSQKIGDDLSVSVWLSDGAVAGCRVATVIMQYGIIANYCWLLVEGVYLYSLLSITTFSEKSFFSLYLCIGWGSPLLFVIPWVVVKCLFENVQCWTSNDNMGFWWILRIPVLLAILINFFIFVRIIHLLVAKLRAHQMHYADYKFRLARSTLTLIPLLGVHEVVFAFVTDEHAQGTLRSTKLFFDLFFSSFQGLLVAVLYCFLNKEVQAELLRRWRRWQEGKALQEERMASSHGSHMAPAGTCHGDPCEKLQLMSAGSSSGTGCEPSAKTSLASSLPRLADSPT

Compound | IC50 [1] | Activity [2] | EC50 [3]
CSCC[C@H](NC(=O)[C@H](CC(C)C)NC(=O)[C@H](Cc1c[nH]c2ccccc12)NC(=O)[C@H](CCC(N)=O)NC(=O)[C@@H](NC(=O)[C@H](Cc1ccccc1)NC(=O)[C@H](CC(=O)O)NC(=O)[C@H](CCC(N)=O)NC(=O)[C@H](C)NC(=O)[C@H](CCCN=C(N)N)NC(=O)[C@H](CCCN=C(N)N)NC(=O)[C@H](CO)NC(=O)[C@H](CC(=O)O)NC(=O)[C@H](CC(C)C)NC(=O)[C@H](Cc1ccc(O)cc1)NC(=O)[C@H](CCCCN)NC(=O)[C@H](CO)NC(=O)[C@H](Cc1ccc(O)cc1)NC(=O)[C@@H]1CSSC[C@H](NC(=O)[C@H](CCC(N)=O)NC(=O)[C@H](CO)NC(=O)[C@@H](N)Cc2c[nH]cn2)C(=O)N[C@@H]([C@@H](C)O)C(=O)N[C@@H](Cc2ccccc2)C(=O)N[C@@H]([C@@H](C)O)C(=O)N[C@@H](CO)C(=O)N1)C(C)C)C(=O)N[C@@H](CC(N)=O)C(=O)N[C@H](C(=O)O)[C@@H](C)O (H-HSQCTFTSCYSKYLDSRRAQDFVQWLMNT-OH; disulfide 4-9) | 84.5 nM | 7.5% | 295 nM
CSCC[C@H](NC(=O)[C@H](CC(C)C)NC(=O)[C@H](Cc1c[nH]c2ccccc12)NC(=O)[C@H](CCC(N)=O)NC(=O)[C@@H](NC(=O)[C@H](Cc1ccccc1)NC(=O)[C@H](CC(=O)O)NC(=O)[C@H](CCC(N)=O)NC(=O)[C@H](C)NC(=O)[C@H](CCCN=C(N)N)NC(=O)[C@H](CCCN=C(N)N)NC(=O)[C@H](CO)NC(=O)[C@H](CC(=O)O)NC(=O)[C@H](CC(C)C)NC(=O)[C@@H]1CCC(=O)NCCCC[C@H](NC(=O)[C@H](CO)NC(=O)[C@@H](NC(=O)[C@H](Cc2ccccc2)NC(=O)[C@@H](NC(=O)CNC(=O)[C@H](CCC(N)=O)NC(=O)[C@H](CO)NC(=O)[C@@H](N)Cc2c[nH]cn2)[C@@H](C)O)[C@@H](C)O)C(=O)N[C@@H](Cc2ccc(O)cc2)C(=O)N[C@@H](CO)C(=O)N[C@@H](CCCCN)C(=O)N1)C(C)C)C(=O)N[C@@H](CC(N)=O)C(=O)N[C@H](C(=O)O)[C@@H](C)O (H-HSQGTFTSKYSKELDSRRAQDFVQWLMNT-OH; lactam 9-13) | 652 nM | 19% | 23 nM
CSCC[C@H](NC(=O)[C@H](CC(C)C)NC(=O)[C@H](Cc1c[nH]c2ccccc12)NC(=O)[C@H](CCC(N)=O)NC(=O)[C@@H](NC(=O)[C@H](Cc1ccccc1)NC(=O)[C@H](CC(=O)O)NC(=O)[C@H](CCC(N)=O)NC(=O)[C@H](C)NC(=O)[C@H](CCCN=C(N)N)NC(=O)[C@H](CCCN=C(N)N)NC(=O)[C@H](CO)NC(=O)[C@H](CC(=O)O)NC(=O)[C@H](CC(C)C)NC(=O)[C@H](Cc1ccc(O)cc1)NC(=O)[C@H](CCCCN)NC(=O)[C@H](CO)NC(=O)[C@H](Cc1ccc(O)cc1)NC(=O)[C@H](CC(=O)O)NC(=O)[C@H](CO)NC(=O)[C@@H]1CSSC[C@H](NC(=O)[C@@H](N)Cc2c[nH]cn2)C(=O)N[C@@H](CCC(N)=O)C(=O)NCC(=O)N[C@@H]([C@@H](C)O)C(=O)N[C@@H](Cc2ccccc2)C(=O)N1)C(C)C)C(=O)N[C@@H](CC(N)=O)C(=O)N[C@H](C(=O)O)[C@@H](C)O (H-HCQGTFCSDYSKYLDSRRAQDFVQWLMNT-OH; disulfide 2-7) | 101 nM | 23% | 9200 nM
CSCC[C@H](NC(=O)[C@H](CC(C)C)NC(=O)[C@H](Cc1c[nH]c2ccccc12)NC(=O)[C@H](CCC(N)=O)NC(=O)[C@@H](NC(=O)[C@H](Cc1ccccc1)NC(=O)[C@H](CC(=O)O)NC(=O)[C@H](CCC(N)=O)NC(=O)[C@H](C)NC(=O)[C@H](CCCN=C(N)N)NC(=O)[C@H](CCCN=C(N)N)NC(=O)[C@H](CO)NC(=O)[C@H](CC(=O)O)NC(=O)[C@H](CC(C)C)NC(=O)[C@H](Cc1ccc(O)cc1)NC(=O)[C@H](CCCCN)NC(=O)[C@@H]1CCC(=O)NCCCC[C@H](NC(=O)[C@H](Cc2ccccc2)NC(=O)[C@@H](NC(=O)CNC(=O)[C@H](CCC(N)=O)NC(=O)[C@H](CO)NC(=O)[C@@H](N)Cc2c[nH]cn2)[C@@H](C)O)C(=O)N[C@@H](CO)C(=O)N[C@@H](CC(=O)O)C(=O)N[C@@H](Cc2ccc(O)cc2)C(=O)N1)C(C)C)C(=O)N[C@@H](CC(N)=O)C(=O)N[C@H](C(=O)O)[C@@H](C)O (H-HSQGTFKSDYEKYLDSRRAQDFVQWLMNT-OH; lactam 7-11) |  | 17% | 47 nM

Next, values leading:

IC50 [1] | Activity [2] | EC50 [3] | Compound
6.4 nM |  |  | CSCC[C@H](NC(=O)[C@H](CC(C)C)NC(=O)[C@H](Cc1c[nH]c2ccccc12)NC(=O)[C@H](CCC(N)=O)NC(=O)[C@@H](NC(=O)[C@H](Cc1ccccc1)NC(=O)[C@H](CC(=O)O)NC(=O)[C@H](CCC(N)=O)NC(=O)[C@H](C)NC(=O)[C@H](CCCNC(=N)N)NC(=O)[C@H](CCCNC(=N)N)NC(=O)[C@H](CO)NC(=O)[C@H](CC(=O)O)NC(=O)[C@H](CC(C)C)NC(=O)[C@H](Cc1ccc(O)cc1)NC(=O)[C@H](CS)NC(=O)[C@H](CO)NC(=O)[C@H](Cc1ccc(O)cc1)NC(=O)[C@H](CC(=O)O)NC(=O)[C@H](CO)NC(=O)[C@H](CS)NC(=O)[C@H](Cc1ccccc1)NC(=O)[C@@H](NC(=O)CNC(=O)[C@H](CCC(N)=O)NC(=O)[C@H](CO)NC(=O)[C@@H](N)Cc1cnc[nH]1)[C@@H](C)O)C(C)C)C(=O)N[C@@H](CC(N)=O)C(=O)N[C@H](C(=O)O)[C@@H](C)O (H-HSQGTFCSDYSCYLDSRRAQDFVQWLMNT-OH)
13.6 nM |  |  | CSCC[C@H](NC(=O)[C@H](CC(C)C)NC(=O)[C@H](Cc1c[nH]c2ccccc12)NC(=O)[C@H](CCC(N)=O)NC(=O)[C@@H](NC(=O)[C@H](Cc1ccccc1)NC(=O)[C@H](CC(=O)O)NC(=O)[C@H](CCC(N)=O)NC(=O)[C@H](C)NC(=O)[C@H](CCCNC(=N)N)NC(=O)[C@H](CCCNC(=N)N)NC(=O)[C@H](CO)NC(=O)[C@H](CC(=O)O)NC(=O)[C@H](CC(C)C)NC(=O)[C@H](Cc1ccc(O)cc1)NC(=O)[C@H](CCCCN)NC(=O)[C@@H]1CCC(=O)NCCCC[C@H](NC(=O)[C@H](Cc2ccccc2)NC(=O)[C@@H](NC(=O)CNC(=O)[C@H](CCC(N)=O)NC(=O)[C@H](CO)NC(=O)[C@@H](N)Cc2cnc[nH]2)[C@@H](C)O)C(=O)N[C@@H](CO)C(=O)N[C@@H](CC(=O)O)C(=O)N[C@@H](Cc2ccc(O)cc2)C(=O)N1)C(C)C)C(=O)N[C@@H](CC(N)=O)C(=O)N[C@H](C(=O)O)[C@@H](C)O (H-HSQGTFKSDYEKYLDSRRAQDFVQWLMNT-OH; lactam 7-11)
1.7 nM | 85% | 6.3 nM | CSCC[C@H](NC(=O)[C@H](CC(C)C)NC(=O)[C@H](Cc1c[nH]c2ccccc12)NC(=O)[C@H](CCC(N)=O)NC(=O)[C@@H](NC(=O)[C@H](Cc1ccccc1)NC(=O)[C@H](CC(=O)O)NC(=O)[C@H](CCC(N)=O)NC(=O)[C@H](C)NC(=O)[C@H](CCCN=C(N)N)NC(=O)[C@@H]1CCC(=O)NCCCC[C@H](NC(=O)[C@H](CCCCN)NC(=O)[C@H](CO)NC(=O)[C@H](Cc2ccc(O)cc2)NC(=O)[C@H](CC(=O)O)NC(=O)[C@H](CO)NC(=O)[C@@H](NC(=O)[C@H](Cc2ccccc2)NC(=O)[C@@H](NC(=O)CNC(=O)[C@H](CCC(N)=O)NC(=O)[C@H](CO)NC(=O)[C@@H](N)Cc2c[nH]cn2)[C@@H](C)O)[C@@H](C)O)C(=O)N[C@@H](CC(C)C)C(=O)N[C@@H](CC(=O)O)C(=O)N[C@@H](CO)C(=O)N1)C(C)C)C(=O)N[C@@H](CC(N)=O)C(=O)N[C@H](C(=O)O)[C@@H](C)O (H-HSQGTFTSDYSKKLDSERAQDFVQWLMNT-OH; lactam 13-17)
5.6 nM |  |  | CSCC[C@H](NC(=O)[C@H](CC(C)C)NC(=O)[C@H](Cc1c[nH]c2ccccc12)NC(=O)[C@H](CCC(N)=O)NC(=O)[C@@H](NC(=O)[C@H](Cc1ccccc1)NC(=O)[C@H](CC(=O)O)NC(=O)[C@H](CCC(N)=O)NC(=O)[C@H](C)NC(=O)[C@H](CCCN=C(N)N)NC(=O)[C@H](CCCN=C(N)N)NC(=O)[C@H](CO)NC(=O)[C@H](CC(=O)O)NC(=O)[C@H](CC(C)C)NC(=O)[C@H](Cc1ccc(O)cc1)NC(=O)[C@H](CCCCN)NC(=O)[C@H](CO)NC(=O)[C@H](Cc1ccc(O)cc1)NC(=O)[C@H](CC(=O)O)NC(=O)[C@H](CO)NC(=O)[C@H](CS)NC(=O)[C@H](Cc1ccccc1)NC(=O)[C@@H](NC(=O)CNC(=O)[C@H](CCC(N)=O)NC(=O)[C@H](CS)NC(=O)[C@@H](N)Cc1c[nH]cn1)[C@@H](C)O)C(C)C)C(=O)N[C@@H](CC(N)=O)C(=O)N[C@H](C(=O)O)[C@@H](C)O (H-HCQGTFCSDYSKYLDSRRAQDFVQWLMNT-OH)
3.6 nM | 18% | 295 nM | CSCC[C@H](NC(=O)[C@H](CC(C)C)NC(=O)[C@H](Cc1c[nH]c2ccccc12)NC(=O)[C@H](CCC(N)=O)NC(=O)[C@@H](NC(=O)[C@H](Cc1ccccc1)NC(=O)[C@H](CC(=O)O)NC(=O)[C@H](CCC(N)=O)NC(=O)[C@H](C)NC(=O)[C@H](CCCN=C(N)N)NC(=O)[C@H](CCCN=C(N)N)NC(=O)[C@H](CO)NC(=O)[C@H](CC(=O)O)NC(=O)[C@H](CC(C)C)NC(=O)[C@H](Cc1ccc(O)cc1)NC(=O)[C@H](CCCCN)NC(=O)[C@H](CO)NC(=O)[C@H](Cc1ccc(O)cc1)NC(=O)[C@H](CS)NC(=O)[C@H](CO)NC(=O)[C@@H](NC(=O)[C@H](Cc1ccccc1)NC(=O)[C@@H](NC(=O)[C@H](CS)NC(=O)[C@H](CCC(N)=O)NC(=O)[C@H](CO)NC(=O)[C@@H](N)Cc1c[nH]cn1)[C@@H](C)O)[C@@H](C)O)C(C)C)C(=O)N[C@@H](CC(N)=O)C(=O)N[C@H](C(=O)O)[C@@H](C)O (H-HSQCTFTSCYSKYLDSRRAQDFVQWLMNT-OH)
